Results as given in ChEMBL document CHEMBL1629657, “In vitro antimicrobial activity of a new cephalosporin, ceftaroline, and determination of quality control ranges for MIC testing” (2009).
Converted amounts (≈) assume the structure as drawn.

Legend:
Type in all cases: functional
Corynebacterium jeikeium = test: Antimicrobial activity against Corynebacterium jeikeium by broth microdilution method
Procedure, shortened: (§1)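 Clinical isolates were tested by CLSI broth microdilution in unsupplemented cation-adjusted Mueller-Hinton broth. The read-out was the MIC, reported as MIC90 (μg/ml) per species or phenotypic group. Ceftriaxone, levofloxacin and imipenem were run in parallel as comparators.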

Streptococcus pyogenes = test: Antimicrobial activity against macrolide-resistant Streptococcus pyogenes by broth microdilution method
Procedure, shortened: (§2)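 CLSI broth microdilution in cation-adjusted Mueller-Hinton broth with 3% lysed horse blood, against streptococcal clinical isolates of the stated phenotype. Ceftaroline was compared with ceftriaxone, levofloxacin and imipenem. Activity was expressed as MICs (MIC90 in μg/ml).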

Enterococcus faecalis [1] = test: Antimicrobial activity against Enterococcus faecalis by broth microdilution method; procedure, shortened: as §1
Providencia rettgeri = test: Antimicrobial activity against Proteus rettgeri by broth microdilution method; procedure, shortened: as §1
Streptococcus pneumoniae [2] = test: Antimicrobial activity against penicillin-susceptible Streptococcus pneumoniae by broth microdilution method
Procedure, shortened: (§3)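 Streptococcal isolates were tested by CLSI broth microdilution in cation-adjusted Mueller-Hinton broth supplemented with 3% lysed horse blood. The read-out was the MIC, with MIC90 (μg/ml) reported per group. Ceftriaxone, levofloxacin and imipenem served as comparators.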

Enterobacter cloacae = test: Antimicrobial activity against ESBL-negative Enterobacter cloacae by broth microdilution method; procedure, shortened: as §1
Providencia stuartii = test: Antimicrobial activity against Proteus stuartii by broth microdilution method; procedure, shortened: as §1
Proteus mirabilis = test: Antimicrobial activity against Proteus mirabilis by broth microdilution method; procedure, shortened: as §1
[3] = fT>MIC Staphylococcus aureus infected mouse model for 1-log kill
Streptococcus pneumoniae [4] = test: Antimicrobial activity against levofloxacin-resistant Streptococcus pneumoniae by broth microdilution method; procedure, shortened: as §2
Haemophilus influenzae [5] = test: Antimicrobial activity against beta-lactamase-positive Haemophilus influenzae by broth microdilution method
Procedure, shortened: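 H. influenzae isolates were tested by CLSI broth microdilution using Haemophilus test medium. The MIC was read and MIC90 (μg/ml) reported for the group. Ceftriaxone, levofloxacin and imipenem served as comparators.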

Salmonella sp. = test: Antimicrobial activity against Salmonella spp. by broth microdilution method; procedure, shortened: as §1
Pseudomonas aeruginosa = test: Antimicrobial activity against Pseudomonas aeruginosa by broth microdilution method; procedure, shortened: as §1
Enterococcus faecalis [6] = test: Antimicrobial activity against vancomycin-susceptible Enterococcus faecalis by broth microdilution method; procedure, shortened: as §1
Staphylococcus = test: Antimicrobial activity against methicillin-resistant coagulase-negative Staphylococcus by broth microdilution method
Procedure, shortened: (§4)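 Isolates of the stated resistance phenotype were tested by CLSI broth microdilution in unsupplemented cation-adjusted Mueller-Hinton broth. Ceftaroline was compared with ceftriaxone, levofloxacin and imipenem. Activity was expressed as MICs (MIC90 in μg/ml).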

Klebsiella pneumoniae = test: Antimicrobial activity against ESBL-positive Klebsiella pneumoniae by broth microdilution method; procedure, shortened: as §1
Streptococcus agalactiae = test: Antimicrobial activity against Streptococcus agalactiae by broth microdilution method; procedure, shortened: as §3
Escherichia coli = test: Antimicrobial activity against ESBL-positive Escherichia coli by broth microdilution method; procedure, shortened: as §1
Shigella sp. = test: Antimicrobial activity against Shigella spp. by broth microdilution method; procedure, shortened: as §1
Enterococcus faecium [7] = test: Antimicrobial activity against Enterococcus faecium by broth microdilution method; procedure, shortened: as §1
Staphylococcus aureus = test: Antimicrobial activity against vancomycin-resistant Staphylococcus aureus by broth microdilution method; procedure, shortened: as §4
Enterococcus faecium [8] = test: Antimicrobial activity against vancomycin-susceptible Enterococcus faecium by broth microdilution method; procedure, shortened: as §1
Haemophilus influenzae [9] = test: Antimicrobial activity against beta-lactamase-negative ampicillin resistant Haemophilus influenzae by broth microdilution method
Procedure, shortened: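 CLSI broth microdilution in Haemophilus test medium (cation-adjusted Mueller-Hinton base) against clinical H. influenzae isolates of the stated phenotype. Ceftaroline was compared with ceftriaxone, levofloxacin and imipenem. Activity was expressed as MICs (MIC90 in μg/ml).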

Work on CCO/N=C(\C(=O)N[C@@H]1C(=O)N2C(C(=O)[O-])=C(Sc3nc(-c4cc[n+](C)cc4)cs3)CS[C@H]12)c1nsc(NP(=O)(O)O)n1 [CEFTAROLINE FOSAMIL] yielded an MIC90 (Corynebacterium jeikeium) greater than 32 µg/mL, an MIC (Streptococcus pyogenes) of 0.015 µg/mL (≈ 0.0219 µM) and an MIC50 (Streptococcus pyogenes) of 0.015 µg/mL (≈ 0.0219 µM). The MIC90 (Streptococcus pyogenes) was 0.015 µg/mL (≈ 0.0219 µM), the MIC50 (Enterococcus faecalis [1]) was 2 µg/mL (≈ 2.92 µM) and the MIC90 (Enterococcus faecalis [1]) was 4 µg/mL (≈ 5.84 µM). It also gave an MIC50 (Providencia rettgeri) of 1 µg/mL (≈ 1.46 µM), an MIC90 (Providencia rettgeri) of 4 µg/mL (≈ 5.84 µM) and an MIC (Streptococcus pneumoniae [2]) of 0.015 µg/mL (≈ 0.0219 µM). The MIC50 (Streptococcus pneumoniae [2]) was 0.015 µg/mL (≈ 0.0219 µM), the MIC90 (Streptococcus pneumoniae [2]) was 0.015 µg/mL (≈ 0.0219 µM) and the MIC50 (Enterobacter cloacae) was 0.12 µg/mL (≈ 0.175 µM). For the same compound, the MIC90 (Enterobacter cloacae) was 0.5 µg/mL (≈ 0.73 µM), the MIC50 (Providencia stuartii) was 1 µg/mL (≈ 1.46 µM) and the MIC90 (Providencia stuartii) was 4 µg/mL (≈ 5.84 µM). For the same compound, the MIC50 (Proteus mirabilis) was 0.06 µg/mL (≈ 0.0876 µM), the MIC90 (Proteus mirabilis) was 4 µg/mL (≈ 5.84 µM) and the “fT>MIC” value [3] was 33%. It also gave an MIC50 (Streptococcus pneumoniae [4]) of 0.03 µg/mL (≈ 0.0438 µM), an MIC90 (Streptococcus pneumoniae [4]) of 0.25 µg/mL (≈ 0.365 µM) and an MIC (Haemophilus influenzae [5]) of 0.015 µg/mL (≈ 0.0219 µM). For the same compound, the MIC50 (Haemophilus influenzae [5]) was 0.015 µg/mL (≈ 0.0219 µM), the MIC90 (Haemophilus influenzae [5]) was 0.06 µg/mL (≈ 0.0876 µM) and the MIC50 (Salmonella sp.) was 0.12 µg/mL (≈ 0.175 µM). For the same compound, the MIC90 (Salmonella sp.) was greater than 32 µg/mL, the MIC50 (Pseudomonas aeruginosa) was 16 µg/mL (≈ 23.4 µM) and the MIC90 (Pseudomonas aeruginosa) was greater than 32 µg/mL. For the same compound, the MIC (Enterococcus faecalis [6]) was 1 µg/mL (≈ 1.46 µM), the MIC50 (Enterococcus faecalis [6]) was 1 µg/mL (≈ 1.46 µM) and the MIC90 (Enterococcus faecalis [6]) was 4 µg/mL (≈ 5.84 µM). For the same compound, the MIC50 (Staphylococcus) was 0.25 µg/mL (≈ 0.365 µM), the MIC90 (Staphylococcus) was 0.5 µg/mL (≈ 0.73 µM) and the MIC50 (Klebsiella pneumoniae) was 32 µg/mL (≈ 46.7 µM). For the same compound, the MIC90 (Klebsiella pneumoniae) was greater than 32 µg/mL, the MIC (Streptococcus agalactiae) was 0.015 µg/mL (≈ 0.0219 µM) and the MIC50 (Streptococcus agalactiae) was 0.015 µg/mL (≈ 0.0219 µM). It also gave an MIC90 (Streptococcus agalactiae) of 0.015 µg/mL (≈ 0.0219 µM), an MIC50 (Escherichia coli) greater than 32 µg/mL and an MIC90 (Escherichia coli) greater than 32 µg/mL. It also gave an MIC50 (Shigella sp.) of 0.03 µg/mL (≈ 0.0438 µM), an MIC90 (Shigella sp.) of 0.12 µg/mL (≈ 0.175 µM) and an MIC50 (Enterococcus faecium [7]) of 32 µg/mL (≈ 46.7 µM). For the same compound, the MIC90 (Enterococcus faecium [7]) was greater than 32 µg/mL, the MIC (Staphylococcus aureus) was 0.5 µg/mL (≈ 0.73 µM) and the MIC50 (Enterococcus faecium [8]) was 1 µg/mL (≈ 1.46 µM). It also gave an MIC90 (Enterococcus faecium [8]) of 16 µg/mL (≈ 23.4 µM), an MIC50 (Haemophilus influenzae [9]) of 0.12 µg/mL (≈ 0.175 µM) and an MIC90 (Haemophilus influenzae [9]) of 0.25 µg/mL (≈ 0.365 µM).
